To fix the notation:
B1: tRNA (parent)
chain: GUUCCGUUGGCGUAAUGGUAACGCGUCUCCCUCCUAAGGAGAAGACUGCGGGUUCGAGUCCCGUACGGAACG

Variants at the floor of the assay were thinned out.

Variants of B1 are the subject of the series. Put plainly: yeast fitness relative to wild type (ratio to wild type); higher = fitter; tRNA-Arg(CCU), competitive growth, 37 C, YPD. An outline of the steps:
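Amplicons of the tRNA-Arg(CCU) gene were sequenced, 100-nucleotide paired-end, from the start population and from each end population of a pooled yeast competition. The competition, in six parallel replicates, lasted 24 hours in YPD at 37°C. Fitness relative to wild type was calculated from changes in genotype frequencies. Genotypes had to have ≥ 100 starting reads, and estimates < 0.5 were set to 0.5.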
For the variant GUUCCGUUGGCGUAAUGGUAACGCGUCUCCCUCCUAUGGAGAAGACUGCGGGUUCGAGUCCCGUACGCAACG, the yeast fitness came to 0.837.

As to GUUCCGUUGGCGUAAUGGUAACGCGUCUCCCUCCUAAAGUGAAGACUGCGGGUUCGAGUCCCGUGCGGAACG, the yeast fitness was at most 0.5.

As for GUUCCGUUGGCGUAAUGGUAACGCGUCUCCCUCCUAAAGAGAUGACUGCGGGUUCAAGUCCCAUACGGAACG, the yeast fitness was at most 0.5.

As to GUUCCGUUGGCGUAAUGGUAACGCGUCUCCCUCCUAUGGAGAAGACUGCGGAUUCGAGUCCCGUACGGAACG, the yeast fitness came to 0.534. As to GUUCCGUUGGCGUAAUGGUAACGCGUCUCCCUCCUAAAGAGAAGACAGCGGGUUGGAGUCUCGUACGGAACG, the yeast fitness is 0.718. Turning to GUUCCGUUGGCGUAAUGGUAACGCGUCUCCCUCCUAAAGAGAUGACUGCGGGUACGAGUCCCGUACGGAACG, the yeast fitness is at most 0.5. For GUUCCGUUGGCGUAAUGGUAACGCGUCUCCCUCCUAUGGAGAAGACUGAGGGUUCGAGUCCCGUAUGGAACG the value was at most 0.5; for GUUCCGUUGGCGUAAUGGUAACGCGUCUCCCUCCUAUGGAGAAGACUGUGGGUUCGAGUCCCGCACGGAACG, 0.545.

Regarding GUUCCGUUGGCGUAAUGGUAACGCGUCUCCCUCCUAAAGAGAGGACUGCGGGUUCGAGUCCCGUACGGAACG, the yeast fitness was determined as 0.607. Take GUUCCGUUGGCGUAAUGGUAACGCGUCUCCCUCCUAUGGAGAAGACUGCGGGUUCGGGUCCCGUACGGAACG: the yeast fitness came out at 0.648. As for GUUCCGUUGGCGUAAUGGUAACGCGUCUCCCUCCUAUGGAGAAGACAGCGGUUUCGAGUCCCGUACGGAACG, the yeast fitness is at most 0.5. On to GUUCCGUUGGCGUAAUGGUAACGCGUCUCCCUCCUAAAGAGAAGAAUGCGGGUUCGAGUCCCGUACGGAACG, for which the yeast fitness was 0.993.

In the case of GUUCCGUUGGCGUAAUGGUAACGCGUCUCCCUCCUAAAGAGAAGAUUGCGGGUUCGAGUCCCGUACGGAACG, the yeast fitness was 0.798. Regarding GUUCCGUUGGCGUAAUGGUAACGCGUCUCCCUCCUAUGGAGAAGACUCCGGGUUCGAGUCCCGUACGGAUCG, the yeast fitness was determined as 0.547. GUUCCGUUGGCGUAAUGGUAACGCGUCUCCCUCCUAAAGUGAAGACUGCCGGUUCGAGUGCCGUACAGACCG: the yeast fitness is at most 0.5. Consider GUUCCGUUGGCGUAAUGGUAACGCGUCUCCCUCCUAAAGAGAAGACUGCGGGUUCGAGUCCGGUACGGAUCG, for which the yeast fitness is at most 0.5.

Turning to GUUCCGUUGGCGUAAUGGUAACGCGUCUCCCUCCUAAAGAGAAGACUGCGGGUUCGAGUCCCGUCCGGAACG, the yeast fitness is 0.707. The figure for GUUCCGUUGGCGUAAUGGUAACGCGUCUCCCUCCUAUGGAGAAAACUGCGGGUUCGCGUCGCGUACGGAACG is 0.625; for GUUCCGUUGGCGUAAUGGUAACGCGUCUCCCUCCUAUGGAGAAGACUGCGGGUUCCAGUCCCGUACGGAACG it is 0.528. For GUUCCGUUGGCGUAAUGGUAACGCGUCUCCCUCCUAAAGAGAAGACUGCGGGUACGCGUCCCGUACGGAACG, the yeast fitness came out at 0.551. With GUUCCGUUGGCGUAAUGGUAACGCGUCUCCCUCCUAAAGAGAAGACUGUGCGUUCGAGUCCCGUACGGAACG, the yeast fitness was at most 0.5. GUUCCGUUGGCGUAAUGGUAACGCGUCUCCCUCCUAAAGAGAAGACUGCGGGUUCGAGUCCCGUACGCAACG: the yeast fitness amounted to 0.823. For GUUCCGUUGGCGUAAUGGUAACGCGUCUCCCUCCUAAAGAGAAGACUGCGGGUUCGAGUCCCGUACGAAACG the value was 0.718; for GUUCCGUUGGCGUAAUGGUAACGCGUCUCCCUCCUAUGGAGAAGACUGCGGGUUCGAGGUCCGUACGGAACG, at most 0.5. Consider GUUCCGUUGGCGUAAUGGUAACGCGUCUCCCUCCUAUGGAGAAGACUGCGGGUUUGAGUCCCGUUCGGAACG, for which the yeast fitness was at most 0.5. As to GUUCCGUUGGCGUAAUGGUAACGCGUCUCCCUCCUAUGGAGAAGACUGCGGGUUCGAGUCUCGUACGGAACG, the yeast fitness came to 0.771. For GUUCCGUUGGCGUAAUGGUAACGCGUCUCCCUCCUAUGGACAAGAGUGCGGGUUCGAGUCCCGUACGGAACG the value was at most 0.5. Regarding GUUCCGUUGGCGUAAUGGUAACGCGUCUCCCUCCUAUGGAGAAGACUACGGGUUCGAGUCUCGUACGGAACG, the yeast fitness worked out at 0.531. On to GUUCCGUUGGCGUAAUGGUAACGCGUCUCCCUCCUAAAGAGAAGACUGCGGGUUCGAGUCCCGUUCGUAACG, for which the yeast fitness was 0.665. Turning to GUUCCGUUGGCGUAAUGGUAACGCGUCUCCCUCCUAAAGAGAAGCCUGCGGGUUCGAGUCCCGUACGGAACG, the yeast fitness worked out at 0.818.

With GUUCCGUUGGCGUAAUGGUAACGCGUCUCCCUCCUAUGGAGAAGACUGCGGGUUCGAGUUCGGAACGGUACG, the yeast fitness was at most 0.5. Regarding GUUCCGUUGGCGUAAUGGUAACGCGUCUCCCUCCUAAAGACAAGACUGCGGGUUCGAGUCCCGUACGGAACG, the yeast fitness worked out at 0.659. For GUUCCGUUGGCGUAAUGGUAACGCGUCUCCCUCCUAUCGAGAAGACUGCGGGUUCGAGUCCCAUACGGAACG the value was at most 0.5; for GUUCCGUUGGCGUAAUGGUAACGCGUCUCCCUCCUAAAGUGAAGACUGCGGGUUCGAGUCCCGUACGGAACG, 0.747; for GUUCCGUUGGCGUAAUGGUAACGCGUCUCCCUCCUAAAGAGAGGACUGCGGGUUCGAGUCCCGUACGGACCG, 0.584. For GUUCCGUUGGCGUAAUGGUAACGCGUCUCCCUCCUAAAGCGAAGACUGCGGGCUCGAGUCCCGUACGGAACG, the yeast fitness is 0.538.

Turning to GUUCCGUUGGCGUAAUGGUAACGCGUCUCCCUCCUAUGCAGAAGACUACGGGGUCGAGUCCCGUACGGAACG, the yeast fitness is at most 0.5. Take GUUCCGUUGGCGUAAUGGUAACGCGUCUCCCUCCUAUGGAGAAGACUGCAGGUUCGAGUCCCGUACGGUACG: the yeast fitness is 0.805. Consider GUUCCGUUGGCGUAAUGGUAACGCGUCUCCCUCCUAAAGAGAAGACUGCGGGUUCGACUCCCGUACGGAACG, for which the yeast fitness was 1. On to GUUCCGUUGGCGUAAUGGUAACGCGUCUCCCUCCUAUGGAGAAAACUGCGGGUUCGAGUCCCGUAUGGAACG, for which the yeast fitness was found to be 0.535. For the variant GUUCCGUUGGCGUAAUGGUAACGCGUCUCCCUCCUAUCGAGAAGACUGCGGGUUCGAGUCCCGUACGGAACG, the yeast fitness was determined as 0.557.

Turning to GUUCCGUUGGCGUAAUGGUAACGCGUCUCCCUCCUAAAGAGAAGAAUGCGGGUUCGGGUCCCGUACGGAACG, the yeast fitness turned out to be 0.769. Turning to GUUCCGUUGGCGUAAUGGUAACGCGUCUCCCUCCUAAAGAGAAGACUGCGGGUUCGAGUCCCGUACAGAACG, the yeast fitness came to 0.881. For GUUCCGUUGGCGUAAUGGUAACGCGUCUCCCUCCUAUGGAGAAGACCGCGGGUUCGAGUCCCGUACGGAACG, the yeast fitness worked out at 0.667.

Turning to GUUCCGUUGGCGUAAUGGUAACGCGUCUCCCUCCUAUGGAGAAGACAGCGGGUUCGAGUCCCGUACGGAACG, the yeast fitness amounted to 0.796. As to GUUCCGUUGGCGUAAUGGUAACGCGUCUCCCUCCUAAAGAGAAGACUGCGGGUUAGAGUCCCGUACGAAACG, the yeast fitness was at most 0.5.

As for GUUCCGUUGGCGUAAUGGUAACGCGUCUCCCUCCUAUGGAGAAGACUGCGGGUUCGAGUCCCGUGCGGAACG, the yeast fitness came to 0.651. GUUCCGUUGGCGUAAUGGUAACGCGUCUCCCUCCUAAAGAGAAGACUGCGGGUUCGAGUUCCGUACGGAACG: the yeast fitness worked out at 0.831.

For GUUCCGUUGGCGUAAUGGUAACGCGUCUCCCUCCUAAAGAGAACACGGCGGGUUCGAGUCCCGUACGGAACG, the yeast fitness was at most 0.5. As to GUUCCGUUGGCGUAAUGGUAACGCGUCUCCCUCCUAUGGAGAAGACUGCGGGUUCGUGUCCCGUCCGAAACG, the yeast fitness was 0.561.

Take GUUCCGUUGGCGUAAUGGUAACGCGUCUCCCUCCUAUGGAGAAGACUGCGGGGUGGAGUCCAGUACGGAACG: the yeast fitness stood at 0.744. The figure for GUUCCGUUGGCGUAAUGGUAACGCGUCUCCCUCCUAAAGAGAAGACUGCGGGUUUGAGUCCCGUACGGAACG is 0.849; for GUUCCGUUGGCGUAAUGGUAACGCGUCUCCCUCCUAAAGAGAAGACUGCGGGUUGGAGUCCCGUACGGAACG it is 0.564.

As to GUUCCGUUGGCGUAAUGGUAACGCGUCUCCCUCCUAAAGAGAAGACUGCGGGUUCGAGUCACGUACGGAACG, the yeast fitness came out at 0.646. Take GUUCCGUUGGCGUAAUGGUAACGCGUCUCCCUCCUAUGGAGAAGACUGCGGGUUCGAGUCCCGUAUGGAACG: the yeast fitness was 0.627. For the variant GUUCCGUUGGCGUAAUGGUAACGCGUCUCCCUCCUAUGGAGAAGACUCCGGGUUCGAGUCCCGUACGGAACG, the yeast fitness came out at 0.674.

In the case of GUUCCGUUGGCGUAAUGGUAACGCGUCUCCCUCCUAUGGAGAAGACUGCGGGUUCGAGUCCAGUACGGAACG, the yeast fitness is 0.523. As for GUUCCGUUGGCGUAAUGGUAACGCGUCUCCCUCCUAAAGAGAAGACUGCGGGUUCAAGUCCCGUACGGAUCG, the yeast fitness worked out at 0.7.

On to GUUCCGUUGGCGUAAUGGUAACGCGUCUCCCUCCUAUGGAGAAGACUGCGGGUUCGAGUCCCGUGAGGAACG, for which the yeast fitness was at most 0.5. As to GUUCCGUUGGCGUAAUGGUAACGCGUCUCCCUCCUAUCGAGAAGACUGCGGGUUCGAGUCUCGUACGGAACG, the yeast fitness was at most 0.5. Take GUUCCGUUGGCGUAAUGGUAACGCGUCUCCCUCCUAUGGAGAAGACUGUGGGUUCGAGUCCCGUACGGAACG: the yeast fitness stood at 0.68. For the variant GUUCCGUUGGCGUAAUGGUAACGCGUCUCCCUCCUAUCGAGAAGACUGCGGGUUCGAGUCCCGUCCGGAACG, the yeast fitness was at most 0.5. GUUCCGUUGGCGUAAUGGUAACGCGUCUCCCUCCUAUGGAGAAGAAUGCGGGUUCGAGUCCCGUACGGAACG: the yeast fitness amounted to 0.816. With GUUCCGUUGGCGUAAUGGUAACGCGUCUCCCUCCUAUGGAGAAGACUGCGGGUUCGAGUCACGUACCGAACG, the yeast fitness came to 0.507. For GUUCCGUUGGCGUAAUGGUAACGCGUCUCCCUCCUAUGGAGAAGACUGCGGGUUCGAGUCCCCUACGGAACG the value was 0.591; for GUUCCGUUGGCGUAAUGGUAACGCGUCUCCCUCCUAAAGAGAAGAAUGCAGGCUCGAGUCCCGUACGGAACG, 0.596. Take GUUCCGUUGGCGUAAUGGUAACGCGUCUCCCUCCUAUGGAGAAGACUGCGGAUCCCGGUCCCGUACGGAACG: the yeast fitness is at most 0.5. For GUUCCGUUGGCGUAAUGGUAACGCGUCUCCCUCCUAAAGCGAAGACUGCGGGUUCAAGUCCCGUAUGGACCG, the yeast fitness is at most 0.5. Turning to GUUCCGUUGGCGUAAUGGUAACGCGUCUCCCUCCUAAAGAGAAGACUGCGGGUUCGAGUCACGUUCGGAACG, the yeast fitness was at most 0.5. With GUUCCGUUGGCGUAAUGGUAACGCGUCUCCCUCCUAAAGAGAAGACUGCGGGUUCGAGUCCGGUACGGAACG, the yeast fitness came to 0.648. For the variant GUUCCGUUGGCGUAAUGGUAACGCGUCUCCCUCCUAAAGAGAAGACUGCGGGUUCGAGUCCAGUACGGAACG, the yeast fitness turned out to be 0.742. In the case of GUUCCGUUGGCGUAAUGGUAACGCGUCUCCCUCCUAUGGACAAGACUGCGGGUUCGAGUCCCGUACGGAACG, the yeast fitness stood at 0.68. On to GUUCCGUUGGCGUAAUGGUAACGCGUCUCCCUCCUAAAGAGAAGACAGCGGGUUGGAGUCCCGUACGGAACG, for which the yeast fitness stood at 0.658. For GUUCCGUUGGCGUAAUGGUAACGCGUCUCCCUCCUAAAGAGAGGAUUGUGGGUUCGAGUCCCGUACGGAACG, the yeast fitness was determined as 0.611. For GUUCCGUUGGCGUAAUGGUAACGCGUCUCCCUCCUAAAGAGAAGACUGCGGGUUCGAGUCCUGUACGGCACG the value was 0.717.

For the origin of these results see the RNAGym collection of RNA variant scans (doi:10.1126/science.aae0568).
